Results published in ChEMBL document CHEMBL3774376, “Synthesis, and anticonvulsant activity of new amides derived from 3-methyl- or 3-ethyl-3-methyl-2,5-dioxo-pyrrolidin-1-yl-acetic acids” (Bioorg Med Chem, 2016).
The source made the active and inactive calls. The calls are words filed in the database; no cut-off is given here.

Legend:
[1] = test system: Mus musculus; assay: Anticonvulsant activity in CD1 albino mouse assessed as protection against maximal electroshock-induced seizures at 300 mg/kg, ip after 4 hrs; assay type: functional, organism-based
[2] = test system: Mus musculus; assay: Anticonvulsant activity in CD1 albino mouse assessed as protection against subcutaneous pentylenetetrazole-induced seizures at 100 to 300 mg/kg, ip after 0.5 hrs; assay type: functional; settings: CD1, 0.5 h, read-out: MED
In short: (§1)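 Male CD-1 mice (16-26 g), compounds ip in 0.5% methylcellulose/water at 30, 100 or 300 mg/kg, 3-4 per group. At 0.5 or 4 h, pentylenetetrazole 85 mg/kg was injected sc. Protection was absence of clonic convulsions (at least 5 s) over a 30 min observation. Minimum active dose recorded.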

[3] = test system: Mus musculus; assay: Anticonvulsant activity in CD1 albino mouse assessed as protection against subcutaneous pentylenetetrazole-induced seizures at 100 to 300 mg/kg, ip after 4 hrs; assay type: functional; settings: CD1, 4 h, read-out: MED; in short: as §1
[4] = test system: Mus musculus; assay: Neurotoxicity in CD1 albino mouse assessed as acute motor impairment at 100 to 300 mg/kg, ip after 0.5 hrs by rotarod test; assay type: toxicity, organism-based; settings: in vivo
In short: (§2)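 Male CD-1 mice given 30, 100 or 300 mg/kg ip in 0.5% methylcellulose, tested at 0.5 and 4 h. Motor impairment was scored as failure to keep balance for at least 1 min on a rod rotating at 10 rpm. Minimum dose causing impairment reported.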

[5] = test system: Mus musculus; assay: Anticonvulsant activity in CD1 albino mouse assessed as protection against maximal electroshock-induced seizures at 100 to 300 mg/kg, ip after 0.5 hrs; assay type: functional; settings: read-out: MED
[6] = test system: Mus musculus; assay: Neurotoxicity in CD1 albino mouse assessed as acute motor impairment at 300 mg/kg, ip after 4 hrs by rotarod test; assay type: toxicity, organism-based; settings: in vivo; in short: as §2
[7] = test system: Mus musculus; assay: Anticonvulsant activity in ip dosed CD1 albino mouse assessed as time to peak effect by 6Hz psychomotor seizure test; assay type: functional
In short: (§3)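 6-Hz corneal stimulation at 32 mA (6 Hz, 3 s) in male CD-1 mice dosed ip. Groups of six received several doses until at least three points fell between 10 and 90% protection. […] PI = TD50/ED50 (rotarod).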

[8] = Neurotoxicity in ip dosed CD1 albino mouse assessed as acute motor impairment by rotarod test; assay type: toxicity, organism-based; settings: in vivo
In short: (§4)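 Quantitation in male CD-1 mice dosed ip at the previously estimated time of peak effect. Seizures were induced by MES or by sc pentylenetetrazole 85 mg/kg; rotarod at 10 rpm assessed motor impairment. Groups of six, at least three doses giving 10-90% effect.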

[9] = test system: Mus musculus; assay: Anticonvulsant activity in CD1 albino mouse assessed as protection against subcutaneous pentylenetetrazole-induced seizures at 300 mg/kg, ip after 4 hrs; assay type: functional, organism-based; in short: as §1
[10] = test system: Mus musculus; assay: Anticonvulsant activity in CD1 albino mouse assessed as protection against maximal electroshock-induced seizures at 300 mg/kg, ip after 0.5 hrs; assay type: functional, organism-based
[11] = test system: Mus musculus; assay: Anticonvulsant activity in CD1 albino mouse assessed as protection against subcutaneous pentylenetetrazole-induced seizures at 300 mg/kg, ip after 0.5 hrs; assay type: functional, organism-based; in short: as §1
[12] = test system: Mus musculus; assay: Neurotoxicity in CD1 albino mouse assessed as acute motor impairment at 300 mg/kg, ip measured after 0.5 hrs by rotarod test; assay type: toxicity, organism-based; settings: in vivo; in short: as §2
[13] = test system: Mus musculus; assay: Local anesthetic activity in CD1 albino mouse assessed prolongation of time reaction at 2 % concentration after 20 secs by tail immersion test relative to vehicle control; assay type: functional
In short: (§5)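 Compound at 1 or 2% in 0.5% methylcellulose, injected sc (0.2 ml) about 1 cm from the tail root of male CD-1 mice. After 15 min, the distal 3 cm of the tail was immersed in 50 ± 0.5 °C water and withdrawal time measured, cut off at 20 s. n=8; mean ± SEM; % prolongation relative to vehicle.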

[14] = test system: Mus musculus; assay: Local anesthetic activity in CD1 albino mouse assessed prolongation of time reaction at 1 % concentration after 20 secs by tail immersion test relative to vehicle control; assay type: functional; in short: as §5
[15] = test system: Mus musculus; assay: Anticonvulsant activity in CD1 mouse assessed as protection against 32 mA-current- for 3 secs induced seizure at 100 mg/kg, ip after 0.25 hrs by 6Hz psychomotor seizure test; assay type: functional
In short: (§6)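 Male CD-1 mice given 100 mg/kg ip in 0.5% methylcellulose, four per time point. Corneal stimulation at 32 mA, 0.2 ms monopolar rectangular pulses at 6 Hz for 3 s, from a constant-current device. A mouse was protected if it resumed normal exploratory behavior within 10 s. Reported as number protected over number tested.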

[16] = organism: Mus musculus; assay: Protection index, ratio of TD50 for CD1 albino mouse to ED50 for protection against 32 mA-current- for 3 secs induced seizure in CD1 albino mouse by 6Hz psychomotor seizure test; in short: as §3
[17] = test system: Mus musculus; assay: Anticonvulsant activity in CD1 mouse assessed as protection against 32 mA-current- for 3 secs induced seizure at 100 mg/kg, ip after 2 hrs by 6Hz psychomotor seizure test; assay type: functional, organism-based; in short: as §6
[18] = test system: Mus musculus; assay: Anticonvulsant activity in ip dosed CD1 albino mouse assessed as protection against 32 mA-current- for 3 secs induced seizure by 6Hz psychomotor seizure test; assay type: functional; in short: as §3
[19] = organism: Mus musculus; assay: Protection index, ratio of TD50 for CD1 albino mouse to ED50 for protection against maximal electroshock-induced seizures in CD1 albino mouse; in short: as §4
[20] = test system: Mus musculus; assay: Anticonvulsant activity in CD1 mouse assessed as protection against 32 mA-current- for 3 secs induced seizure at 100 mg/kg, ip after 0.5 hrs by 6Hz psychomotor seizure test; assay type: functional; in short: as §6
[21] = test system: Mus musculus; assay: Anticonvulsant activity in ip dosed CD1 albino mouse assessed as time to peak effect; assay type: functional; in short: as §4
[22] = test system: Mus musculus; assay: Anticonvulsant activity in ip dosed CD1 albino mouse assessed as protection against maximal electroshock-induced seizures; assay type: functional
[23] = test system: Mus musculus; assay: Anticonvulsant activity in CD1 albino mouse assessed as protection against maximal electroshock-induced seizures at 100 to 300 mg/kg, ip after 4 hrs; assay type: functional; settings: read-out: MED
[24] = test system: Mus musculus; assay: Anticonvulsant activity in ip dosed CD1 albino mouse assessed as protection against subcutaneous pentylenetetrazole-induced seizures; assay type: functional; in short: as §4
[25] = test system: Mus musculus; assay: Protection index, ratio of TD50 for CD1 albino mouse to ED50 for protection against subcutaneous pentylenetetrazole-induced seizures in CD1 albino mouse; in short: as §4
[26] = test system: Mus musculus; assay: Neurotoxicity in CD1 albino mouse assessed as acute motor impairment at 100 to 300 mg/kg, ip after 4 hrs by rotarod test; assay type: toxicity, organism-based; settings: in vivo; in short: as §2
[27] = organism: Rattus norvegicus; assay: Displacement of [3H]BTX from voltage-sensitive Na+ channel site 2 in rat cerebral cortex synaptoneurosomes at 100 uM after 60 mins by liquid scintillation spectroscopic analysis; assay type: tissue-based
In short: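 Cerebral cortex synaptoneurosomes from rat, tested at 100 µM for inhibition of specific [3H]BTX binding to the voltage-sensitive Na+ channel site 2. Reported as % inhibition of control specific binding; run commercially.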

SMILES	Activity [1]	minimal effective dose [2]	MTC [4]	minimal effective dose [5]	Activity [6]	Activity [9]	Activity [10]	Activity [11]	Activity [12]	other results
CC1CC(=O)N(CC(=O)N2CCN(c3ccccc3)CC2)C1=O (centres undefined)	inactive	300 mg/kg	300 mg/kg	300 mg/kg	Non-toxic					minimal effective dose [3]: 300 mg/kg
CC[C@@H](C(N)=O)N1CCCC1=O										Time [7]: 1 h; TD50 [8]: > 500 mg/kg
CCC1(C)CC(=O)N(CC(=O)N2CCN(c3cccc(Cl)c3Cl)CC2)C1=O (centres undefined)	inactive				Non-toxic	inactive	inactive	inactive	Non-toxic	
Cc1cccc(C)c1NC(=O)C1CCCCN1C (centres undefined) [MEPIVACAINE]										Activity [13]: 116.67%; Activity [14]: 94.63%
Cc1ccccc1N1CCN(C(=O)CN2C(=O)CC(C)C2=O)CC1 (centres undefined)	inactive	100 mg/kg	300 mg/kg	300 mg/kg	Non-toxic	inactive				
CC1CC(=O)N(CC(=O)N2CCN(c3ccccc3Cl)CC2)C1=O (centres undefined)	inactive	300 mg/kg	300 mg/kg	300 mg/kg	Non-toxic	inactive				Activity [15]: 100%; Time [7]: 0.25 h; Ratio TD50/ED50 [16]: >3.29; Activity [17]: inactive; ED50 [18]: 152 mg/kg; TD50 [8]: > 500 mg/kg
CCC1(C)CC(=O)N(CC(=O)N2CCN(c3ccc(Cl)c(Cl)c3)CC2)C1=O (centres undefined)	inactive				Non-toxic	inactive	inactive	inactive	Non-toxic	
CCC1(C)CC(=O)N(CC(=O)N2CCN(c3ccccc3Cl)CC2)C1=O (centres undefined)	inactive		300 mg/kg	100 mg/kg	Non-toxic	inactive		inactive		Time [7]: 0.5 h; Ratio TD50/ED50 [16]: 1.8; Ratio TD50/ED50 [19]: 1.08; Activity [20]: 100%; ED50 [18]: 73.3 mg/kg; Time [21]: 0.5 h; TD50 [8]: 132 mg/kg; ED50 [22]: 122 mg/kg
CCC1(C)CC(=O)N(CC(=O)N2CCN(c3ccccc3F)CC2)C1=O (centres undefined)	inactive				Non-toxic	inactive	inactive	inactive	Non-toxic	
CCC1(C)CC(=O)NC1=O (centres undefined) [ETHOSUXIMIDE]	inactive	100 mg/kg			Non-toxic		inactive		Non-toxic	minimal effective dose [3]: 300 mg/kg; Time [21]: 0.25 h
CCC1(C)CC(=O)N(CC(=O)N2CCN(c3cccc(Cl)c3)CC2)C1=O (centres undefined)	inactive				Non-toxic	inactive	inactive	inactive	Non-toxic	
CC1CC(=O)N(CC(=O)N2CCN(c3ccccc3F)CC2)C1=O (centres undefined)			300 mg/kg	300 mg/kg	Non-toxic	inactive		inactive		minimal effective dose [23]: 300 mg/kg
Cc1cccc(N2CCN(C(=O)CN3C(=O)CC(C)C3=O)CC2)c1 (centres undefined)	inactive	100 mg/kg	300 mg/kg	300 mg/kg	Non-toxic	inactive				
CCC1(C)CC(=O)N(CC(=O)N2CCN(c3ccc(Cl)cc3)CC2)C1=O (centres undefined)	inactive	100 mg/kg	300 mg/kg		Non-toxic	inactive	inactive			Time [7]: 0.5 h; Ratio TD50/ED50 [16]: 1.53; ED50 [18]: 128 mg/kg; TD50 [8]: 196 mg/kg
CC1CC(=O)N(CC(=O)N2CCN(c3cccc(Cl)c3Cl)CC2)C1=O (centres undefined)	inactive	100 mg/kg			Non-toxic		inactive		Non-toxic	minimal effective dose [3]: 100 mg/kg; ED50 [24]: 74.7 mg/kg; Ratio TD50/ED50 [25]: 4.6; Time [21]: 1 h; TD50 [8]: 343 mg/kg
CCC1(C)CC(=O)N(CC(=O)N2CCN(c3cccc(C)c3)CC2)C1=O (centres undefined)	inactive				Non-toxic	inactive	inactive	inactive	Non-toxic	
CC1CC(=O)N(CC(=O)N2CCN(c3cccc(C(F)(F)F)c3)CC2)C1=O (centres undefined)		300 mg/kg	300 mg/kg	100 mg/kg		inactive				minimal effective dose [23]: 100 mg/kg; MTC [26]: 300 mg/kg
CCC1(C)CC(=O)N(CC(=O)N2CCN(c3ccccc3)CC2)C1=O (centres undefined)	inactive				Non-toxic	inactive	inactive	inactive	Non-toxic	
O=C1NC(=O)C(c2ccccc2)(c2ccccc2)N1 [PHENYTOIN]			100 mg/kg	30 mg/kg		inactive		inactive		inhibition [27]: 53.9%; minimal effective dose [23]: 30 mg/kg; Ratio TD50/ED50 [19]: 8.56; MTC [26]: 100 mg/kg; Activity [13]: 84%; Activity [14]: 18%; Time [21]: 1 h; TD50 [8]: 56.9 mg/kg
CCCC(CCC)C(=O)O [VALPROIC ACID]	inactive	300 mg/kg		300 mg/kg	Non-toxic	inactive			Non-toxic	Time [7]: 0.5 h; Time [21]: 0.5 h
CCC1(C)CC(=O)N(CC(=O)N2CCN(c3ccccc3C)CC2)C1=O (centres undefined)	inactive	100 mg/kg	300 mg/kg	100 mg/kg	Non-toxic	inactive				
